APJ antag: antagonists of human apelin receptor APJ, primary screen, CHO-K1 cells, beta-arrestin complementation, luminescence; P35414; inhibition, % at 20 µM; hit rate 0.32% among 330,000;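 active means inhibition above about 40% at 20 µM, limit read from the data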;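 further: cells challenged with 10 nM apelin-13 agonist together with compound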
Target sequence (P35414 whole entry, looked up): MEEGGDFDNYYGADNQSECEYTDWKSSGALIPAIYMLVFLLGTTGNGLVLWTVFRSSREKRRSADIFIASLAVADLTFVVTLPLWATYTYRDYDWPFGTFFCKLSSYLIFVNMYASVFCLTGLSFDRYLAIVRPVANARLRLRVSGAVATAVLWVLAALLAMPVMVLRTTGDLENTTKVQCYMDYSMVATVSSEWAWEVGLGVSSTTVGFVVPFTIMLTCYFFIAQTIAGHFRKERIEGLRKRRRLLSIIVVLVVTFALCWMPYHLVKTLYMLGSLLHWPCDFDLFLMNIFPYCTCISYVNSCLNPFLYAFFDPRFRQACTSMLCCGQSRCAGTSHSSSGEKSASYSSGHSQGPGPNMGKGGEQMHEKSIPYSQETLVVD
APJ agonist: agonists of human apelin receptor APJ, primary screen, CHO-K1 cells, PathHunter beta-arrestin, luminescence; hit rate 0.11% among 330,000; 0% DMSO wells, 100% apelin; activation, % at 20 µM; AID 2520, 2010; P35414;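 active means activation more than six SD over the plate average, tested at 20 µM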
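Assay system – PathHunter CHO-K1 APJ (AGTRL-1) beta-arrestin reporter cells · Compound – one dose, 20 µM compound, 1% DMSO · Timing – compound 90 min 25 °C, reagent 1 h · Measured by – luminescence from split beta-galactosidase complementation, Galacton Star/Emerald II substrate · Measure – beta-arrestin recruitment to APJ as agonist activity, luminescent signal · Benchmarks – DMSO vs Apelin-13 10 nM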
EBI2 block: EBI2 receptor antagonists, beta-arrestin recruitment, primary screen, cell-based, luminescence, 7a,25-OHC stimulation, uHTS | G-protein coupled receptor 183 (Homo sapiens), P32249 | AID 651636, 2012 | inhibition, % at 5 µM | 7a,25-OHC stimulated | hit rate 0.81% among 360,000; in the data active means inhibition above about 38%;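 further: enzyme fragment complementation signal reports receptor beta-arrestin coupling in cells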
CCR6 antag: CCR6 receptor antagonists, primary screen, cell-based, CHO-K1, luminescence, beta-arrestin, uHTS; C-C chemokine receptor type 6 (Homo sapiens), P51684; CHO-K1 CCR6 PathHunter beta-arrestin, CCL20-stimulated; inhibition, % at 20 µM; hit rate 0.49% among 340,000; AID 493098, 2011;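 active means compounds whose inhibition of the agonist-driven luminescence signal at 20 µM reaches about 50%, limit read from the data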;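 further: cells stimulated with CCL20 at 14 nM final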
CXCR6 inh: CXCR6 receptor inhibitors, primary screen, cell-based, beta-arrestin, luminescence, CHO-K1 PathHunter, 1536-well | inhibition, % at 20 µM | hit rate 0.36% among 360,000 | AID 602244, 2012 | C-X-C chemokine receptor type 6 (Homo sapiens), O00574; in the data active means inhibition above about 34%, passing the limit was not always enough;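 further: antagonist mode with CXCL16 agonist at 10 nM final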
HTR2A ag: mouse Htr2a agonists via beta-arrestin recruitment, primary screen, cell-based, luminescence; 5-hydroxytryptamine receptor 2A (Mus musculus), P35363; CHO-K1 mHTR2A beta-arrestin complementation; percent of 30 µM serotonin response; activation, % at 7.6 µM; hit rate 0.66% among 360,000; AID 624169, 2012;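 active means activation above a run cutoff, the mean activation of all tested compounds plus 3 SD, cut at about 14% in these data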
EBI2 conf: EBI2 antagonist hit retest, beta-arrestin, confirmation, cell-based, single concentration, luminescence, 7a,25-OHC stimulation; shares compounds with EBI2 block; 7a,25-OHC antagonism; inhibition, % at 5 µM; hit rate 29% among 2,400; AID 651997, 2013;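 active means inhibition of at least 50%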
EBI2 agonist: EBI2 agonist activity of antagonist hits, confirmation, counter-screen for EBI2 antagonist project, cell-based, single concentration, agonist mode, luminescence; shares compounds with EBI2 block; EBI2-expressing cells, 60 min; 0% vehicle, 100% 7α,25-dihydroxycholesterol control; activation, % at 5 µM; 2,400 tested, under 10 active;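 active means activation of at least 50%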
bGal counter: E. coli beta-galactosidase enzyme inhibition, confirmation, counter-screen for EBI2 antagonist project, biochemical, luminescence, single concentration. shares compounds with EBI2 block. purified beta-galactosidase, luminescent Galacton Star, 15 min. inhibition, % at 5 µM. hit rate 1% among 2,400;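 active means replicate-average signal at least 3 plate SD below neutral wells, shown as high inhibition, flagging enzyme-inhibiting false positives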;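 further: higher means stronger loss of beta-gal luminescence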
Of the large screens only hits and unclear results are named; the others gave an inactive call (follow-up assays come after a bar, where shown). Rows were chosen to be rich in hits. Some 2.1% of all compounds tested hit in one or more screens of this group.

CCN1CCN(C(=O)/C=C/c2ccc([N+](=O)[O-])cc2)CC1	EBI2 block 74 | EBI2 conf inactive | EBI2 agonist inactive | bGal counter inactive
CCc1ccc(OCC(=O)NNC(=O)CSc2ncnc3sc(C)c(C)c23)cc1	EBI2 block 70 | EBI2 conf inactive | EBI2 agonist inactive | bGal counter inactive
COc1ccccc1N1CCN(C(=O)c2oc3ccc(F)cc3c2C)CC1	none
Cc1ccc(-c2nnc(SCC(=O)NNC(=O)COc3cccc(C)c3)n2C)cc1	EBI2 block 45 | EBI2 conf inactive | EBI2 agonist inactive | bGal counter inactive
COc1ccc(/C=C2\SC(N)=NC2=O)cc1	none
CC(C)(C)N(Cc1ccccc1)C(=O)COC(=O)/C=C/c1ccc2c(c1)OCO2	none
COc1ccc(/C=C/C(=O)N2CCN(S(=O)(=O)c3ccccc3)CC2)cc1OC	EBI2 block 46 | EBI2 conf inactive | EBI2 agonist inactive | bGal counter inactive
Fc1ccc(CNC(=S)Nc2ccc(Cl)cc2Cl)cc1	none
COc1ccc2oc(C(=O)N3CCN(S(=O)(=O)c4c(C)c(C)cc(C)c4C)CC3)c(C)c2c1	EBI2 block 79.9 (no result: APJ antag, APJ agonist) | EBI2 conf 52.9 | EBI2 agonist inactive | bGal counter inactive
O=C(/C=C/c1ccccc1)N1CCN(CCN2C(=O)c3cccc4cccc(c34)C2=O)CC1	EBI2 block 92 | EBI2 conf 84 | EBI2 agonist inactive | bGal counter inactive
COc1cc(/C=C2\SC(c3ccc(C)cc3)=NC2=O)cc(OC)c1OC	none
COc1cc(C(=O)NC(CCSC)C(=O)OCC(=O)C(C)(C)C)cc(OC)c1OC (configuration not stated)	none
O=C(/C=C/c1ccccc1)N1CCC(c2ccccc2)C1 (configuration not stated)	EBI2 block 64 | EBI2 conf inactive | EBI2 agonist inactive | bGal counter inactive
COc1ccc(-n2cc(-c3ccc(Cl)cc3)[nH]c2=S)cc1	EBI2 block 90.7 | EBI2 conf 72.3 | EBI2 agonist inactive | bGal counter inactive
O=C(NCc1ccccc1)c1ccc(Cl)cc1	none (no result: EBI2 block, CXCR6 inh, HTR2A ag)
Cn1nccc1C(=O)OCC(=O)Nc1ccccc1Cl	none
O=C(c1cccc(NS(=O)(=O)c2cccc(C(F)(F)F)c2)c1)N1CCOCC1	none
COc1ccc(-c2cc(C(=O)NC3CCCC3)c3ccccc3n2)cc1OC	none
Cc1ccc(NS(=O)(=O)N2CCCCC2)cc1	none (no result: APJ antag, APJ agonist)
Cc1cc(C)n(CCNC(=O)C2CCC(=O)N(CCc3cccc(F)c3)C2)n1 (configuration not stated)	none
CSc1ccccc1NC(=S)NCc1ccc(Cl)cc1	none
O=c1[nH]c(CN2CCN(S(=O)(=O)/C=C/c3ccccc3)CC2)nc2cc(Cl)ccc12	EBI2 block 70.7 | EBI2 conf inactive | EBI2 agonist inactive | bGal counter inactive
N#Cc1c(Nc2ccccc2)c(/C=N/N=C/c2ccccc2)c[nH]c1=O	EBI2 block 96 | EBI2 conf 85 | EBI2 agonist inactive | bGal counter inactive
C=CCCC1CN(CCCC)S(=O)(=O)c2c(F)cccc2O1 (configuration not stated)	none (no result: APJ antag, APJ agonist)
CCOC(=O)C(Oc1ccc2c(-c3ccc(OC)cc3)cc(=O)oc2c1C)c1ccccc1 (configuration not stated)	EBI2 block 36 | EBI2 conf inactive | EBI2 agonist inactive | bGal counter inactive
CC(c1nc2ccccc2c(=O)[nH]1)N1CCN(S(=O)(=O)c2ccc(F)c(Cl)c2)CC1 (configuration not stated)	EBI2 block 59 (no result: APJ antag, APJ agonist, CCR6 antag) | EBI2 conf inactive | EBI2 agonist inactive | bGal counter inactive
O=C(/C=C/c1ccco1)N1CCN(S(=O)(=O)c2ccccc2)CC1	none
CCSc1ccc([C@@H]2[C@@H]3C(=O)N(CC)C(=O)[C@@H]3[C@]3(C(=O)OC)CCCCN23)cc1	none
Cc1ccc(/C=N/NC(=O)CN2CCN(Cc3ccccc3Cl)CC2)o1	none
O=C(NCc1ccc(N2CCCC2=O)cc1)c1ccc(F)cc1	none
CN1C(=O)C(=O)N(CC(=O)Nc2ccccc2OC(F)F)C1=O	none
COc1cccc(/C=C/C(=O)NNC(=O)CCN2CCN(Cc3ccccc3)CC2)c1	none
Clc1ccc(/C=C/c2nc3ccccc3[nH]2)cc1	none
CCOC(=O)Cc1csc(NC(=O)/C=C\c2ccccc2)n1	none
O=C(/C=C/c1cccc(F)c1)c1ccc(N2CCOCC2)cc1	EBI2 block 58 | EBI2 conf inactive | EBI2 agonist inactive | bGal counter inactive
CC(=O)Nc1ccc(S(=O)(=O)NCCCc2ccccc2)cc1	none
O=C(Cn1nnc2c(sc3nc4c(c(-c5ccccc5)c32)CCC4)c1=O)c1ccccc1	EBI2 block 29 | EBI2 conf inactive | EBI2 agonist inactive | bGal counter inactive
C#Cc1ccc([C@H]2C=C(C(=O)N3CCN(Cc4ccc5c(c4)OCO5)CC3)O[C@@H](OCC)[C@@H]2CCCO)cc1	EBI2 block 55 | EBI2 conf inactive | EBI2 agonist inactive | bGal counter inactive
CCn1c(O)c(/C=C2\C=Nc3ccccc32)sc1=Nc1ccccc1	EBI2 block 53 | EBI2 conf inactive | EBI2 agonist inactive | bGal counter inactive
CS(=O)(=O)c1ccc(Cl)c(NC(=O)C2CCN(S(=O)(=O)c3cccs3)CC2)c1	none
O=S(=O)(NCCOc1ccccc1Cl)c1ccc2oc3ccccc3c2c1	none
CCOC(=O)N1CCN(C(=O)c2cc3cc(Cl)ccc3[nH]2)CC1	EBI2 block 93 | EBI2 conf 73 | EBI2 agonist inactive | bGal counter inactive

Screening results from PubChem BioAssay.
